Legend:
[1] = system: TLR4 (HEK-Blue™ hTLR4 cells); test: SEAP activity assay; assay type: cell-based, human; settings: LPS-stimulated; absorbance at 620 nm; n ≥ 3
Summary of the method: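 Seeded at 2 × 10^5/well (24-well) and grown overnight, then treated with a range of test-compound concentrations with or without LPS. Supernatants heat-treated at 65 °C for 10 min. SEAP (NF-κB reporter) detected with HEK-Blue detection medium.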

[2] = system: RAW264.7 cells; test: MTT cell viability, RAW264.7 cells; assay type: cell-based, murine; settings: 50 μM
Summary of the method: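 MTT colourimetric viability assay. HEK-Blue hTLR4 cells (high-glucose DMEM, 10% FBS, normocin) seeded at 5 × 10^4/well. RAW264.7 cells seeded at 2 × 10^5/well. Both grown overnight before exposure to test compound.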

[3] = system: TLR4; test: Western blot, LPS-stimulated RAW264.7 cells; assay type: cell-based, murine
Summary of the method: (§1)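 Total protein extracted with M-PER reagent and quantified by BCA. Membranes incubated with primary antibodies overnight at 4 °C, washed in PBS/0·1% Tween 20, then HRP-conjugated secondary (1:1000) for 2 h. Bands detected by enhanced chemiluminescence, with β-actin as loading reference.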

[4] = system: TNFR-mediated NLRP3 inflammasome; test: NLRP3 inflammasome activation, IL-1β secretion, TNF-α-primed THP-1 cells; assay type: cell-based; settings: THP-1 primed with recombinant human TNF-α, activated with Nigericin
[5] = system: IL-1 receptor (IL-1R); test: IL-8 secretion, IL-1β-activated THP-1 cells; assay type: cell-based, human; settings: THP-1 activated with IL-1β
[6] = system: TLR4; test: Immunofluorescence confocal microscopy of p-p65, LPS-stimulated RAW264.7 cells; assay type: cell-based, murine; settings: TIP3 50 μM, 1 h before LPS 100 ng/ml
Summary of the method: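 RAW264.7 cells seeded on coverslips (2 × 10^5/well) and grown overnight. Stained with anti-p-p65 (1:1000, 2 h), then Alexa Fluor 546 secondary for 1 h. Nuclei stained with 5 µM Hoechst 33258. Fluorescence intensity quantified by confocal microscopy.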

[7] = system: TLR4; test: Intracellular NO and ROS; assay type: cell-based, murine; settings: LPS, 50 μM TIP3
Summary of the method: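 RAW264.7 cells seeded at 1 × 10^6 per 6 cm dish and grown overnight. Stimulated with LPS and treated with test compound. Intracellular NO stained with DAF-FM and ROS with DCF-DA. Cellular fluorescence quantified by flow cytometry.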

[8] = system: TLR7/8; test: TNF-α secretion, R848; assay type: cell-based, murine; settings: TIP3 at 50 μM
Summary of the method: (§2)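 RAW264.7 cells seeded at 2 × 10^5/well (96-well) or 5 × 10^5/well (24-well), grown overnight, then treated with test compound. Stimulus: poly(I:C), CpG-ODN (15), FSL-1 (16) or R848 (17). Supernatant cytokines read after 24 h by mouse ELISA kits (IFN-β, IL-6, TNF-α). Cells kept at 37 °C, 5% CO2.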

[9] = system: TLR3; test: Cytokine ELISA, poly; assay type: cell-based, murine; settings: 24 h
Summary of the method: as §2

[10] = system: TLR4; test: Western blot, LPS-stimulated hPBMCs; assay type: cell-based, human
Summary of the method: as §1

[11] = system: TLR4; test: Cytokine ELISA, LPS-stimulated THP-1-derived macrophages; assay type: cell-based, human
Summary of the method: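 THP-1 cells grown in RPMI 1640 with 10% FBS and differentiated to macrophages with 80 nM PMA for 24 h. Seeded at 2 × 10^5/well (96-well) or 5 × 10^5/well (24-well) and grown overnight. After 24 h of treatment with test compound and LPS, secreted IL-6 and TNF-α in supernatants were quantified by ELISA.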

[12] = system: TLR4; test: NO secretion assay, LPS-stimulated mBMDMs; assay type: cell-based, mouse
Summary of the method: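 Bone marrow macrophages from C57BL/6J femurs/tibiae, differentiated with M-CSF (25 ng/ml) for 3–4 days and replated 24 h before use. Seeded at 2 × 10^5/well, grown overnight. Pretreated with test compound for 1 h, then co-treated with LPS. Extracellular NO in supernatant measured with a nitric oxide detection kit by absorbance at 550 nm.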

[13] = system: hMNCs; test: Cell viability, hMNCs; assay type: cell-based, human
[14] = system: TLR4; test: Cytokine ELISA, LPS-stimulated hMNCs; assay type: cell-based, human
Summary of the method: (§3)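 Commercial human mononuclear cells kept in RPMI 1640 (2·05 mM L-glutamine, 10% FBS, penicillin/streptomycin). Seeded at 2 × 10^5/well and grown overnight. Stimulated with LPS or poly(I:C) alongside test compound. After 24 h, supernatant IL-6 and TNF-α measured by human sandwich ELISA.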

[15] = system: TLR3; test: Cytokine ELISA, poly; assay type: cell-based, human; settings: hMNCs, poly(I:C)
Summary of the method: as §3

[16] = system: mice with IMQ-induced psoriasis-like disease; test: Imiquimod; assay type: in vivo, mouse (C57BL/6)
Summary of the method: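 C57BL/6 mice (6–7 weeks, specific-pathogen-free) given 62·5 mg of 5% imiquimod cream topically for 5 consecutive days; controls left untreated. Test compound (10 or 50 nmol/g) or PBS given daily, and methotrexate (10 μg/g) as reference, all starting 1 day before the cream. Mice killed after 5 days. Back-skin severity scored on a PASI-based scale.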

[17] = system: lupus-prone mice (MRL/lpr); test: SLE model, MRL/lpr mice; assay type: in vivo, mouse (MRL/lpr); settings: 10 nmol/g i.p. daily, 20 days

With DYDVCVCH [TIP3] the “inhibition of LPS-induced SEAP activity (NF-κB)” value [1] was “hampered the LPS-induced SEAP activity in a dose-dependent manner”, the “cell viability / toxicity” value [2] was “did not have any toxic effects” and the ATF3 expression [3] was “hindered the LPS-induced expression of activating transcription factor 3 (ATF3)”. For the same sequence, the COX2 expression [3] was “represses the LPS-induced extracellular secretion of NO and the expression of iNOS and COX2 in a dose-dependent manner”, the Iκ-Bα degradation [3] was “inhibiting Iκ-Bα degradation” and the iNOS expression [3] was “represses the LPS-induced extracellular secretion of NO and the expression of iNOS and COX2 in a dose-dependent manner”. For the same sequence, the “phosphorylation of ERK” value [3] was “inhibiting the phosphorylation of c-Jun N-terminal kinase (JNK), p38 MAPK, extracellular signal–regulated kinase (ERK)”, the “phosphorylation of IRF3 (p-IRF3)” value [3] was “inhibiting Iκ-Bα degradation, and phosphorylation of the p65 subunit of NF-κB, and IRF3” and the “phosphorylation of JNK” value [3] was “inhibiting the phosphorylation of c-Jun N-terminal kinase (JNK)”. The “phosphorylation of p38” value [3] was “inhibiting the phosphorylation of c-Jun N-terminal kinase (JNK), p38 MAPK”, the “phosphorylation of p65 subunit of NF-κB (p-p65)” value [3] was “inhibiting Iκ-Bα degradation, and phosphorylation of the p65 subunit of NF-κB” and the IL-1β secretion [4] was “not in the TNF-α-primed cells”. The IL-8 secretion [5] was “did not hinder the secretion of IL-8”, the “LPS-induced p65 phosphorylation (confocal)” value [6] was “decreased the LPS-induced p65 phosphorylation” and the “intracellular NO” value ([7]; DAF-FM) was “significantly inhibited”. For the same sequence, the “intracellular ROS” value ([7]; DCF-DA) was “significantly inhibited”, the “TNF-α secretion mediated by TLR7, TLR8” value [8] was “somewhat weak inhibition” and the “poly(I:C)-induced IFN-α secretion” value [9] was “also inhibited”. The “poly(I:C)-induced IFN-β secretion” value [9] was “also inhibited”, the “poly(I:C)-induced IL-6 secretion” value [9] was “also inhibited” and the “TLR3-mediated TNF-α secretion” value ([9]; poly(I:C)) was “significantly diminished the TLR3-mediated TNF-α secretion in a dose-dependent manner”. For the same sequence, the “activation of ATF3” value [10] was “hindered the activation of NF-κB and ATF3”, the “activation of NF-κB” value [10] was “hindered the activation of NF-κB” and the “phosphorylation of ERK” value [10] was “inhibited the phosphorylation of MAPKs, including ERK, JNK, and p38”. For the same sequence, the “phosphorylation of IRF3” value [10] was “hindered the activation of NF-κB and ATF3 and the phosphorylation of IRF3”, the “phosphorylation of JNK” value [10] was “inhibited the phosphorylation of MAPKs, including ERK, JNK, and p38” and the “phosphorylation of p38” value [10] was “inhibited the phosphorylation of MAPKs, including ERK, JNK, and p38”. For the same sequence, the IL-6 secretion [11] was “significant dose-dependent inhibitory effect”, the TNF-α secretion [11] was “significant dose-dependent inhibitory effect” and the “LPS-induced extracellular NO” value [12] was “significant reduction”. For the same sequence, the cell viability [13] was “substantial reproducible outcomes were observed in terms of cell viability”, the “TLR4-mediated IL-6 secretion” value [14] was “significantly inhibited” and the “TLR4-mediated TNF-α secretion” value [14] was “significantly inhibited”. For the same sequence, the “TLR3-mediated TNF-α secretion” value [15] was “significantly inhibited”, the “effect relative to MTX” value ([16]; TIP3 10 nmol/g vs MTX 10 μg/g) was “relatively weaker effect than did the MTX-treated group” and the spleen weight ([16]; TIP3 50 nmol/g i.p.) was “significantly decreasing the spleen weight (almost to the weight of normal murine spleen)”. For the same sequence, the body weight ([16]; TIP3 50 nmol/g i.p., vs MTX and TIP3 10 nmol/g) was “underwent a weight loss as compared to the MTX- and TIP3 (10 nmol/g)-treated groups”, the “inflammation severity of back skin” value ([16]; TIP3 10 or 50 nmol/g daily) was “reversal of inflammation severity” and the PASI score ([16]; TIP3 10 or 50 nmol/g i.p.) was “did not significantly reduce the PASI score starting from day 2”. For the same sequence, the splenomegaly ([16]; TIP3 10 or 50 nmol/g i.p.) was “remarkably prevented splenomegaly in a dose-dependent manner”, the “complement C4” value [17] was “the levels of complement components C4 and C3 were recovered” and the dsDNA autoantibodies ([17]; ELISA) was “remained low”. For the same sequence, the “serum C3 complement” value ([17]; ELISA) was “found to recover”, the urine albumin ([17]; ELISA) was “reduced by TIP3 treatment” and the “lymphoid expansion and spleen volume” value ([17]; vs vehicle) was “reducing the lymphoid expansion and the spleen volume”.

Source: article PMC6997517 (EBioMedicine, 2020)
